Bioassay records as filed in PubChem BioAssay.
Sampled rows, rich in hits. Any-hit rate of the full collection: about 4.5%.
NF-kB expr up – activators of NF-kB expression in neurons, primary screen, cell-based, HTS. human neuronal cells, NF-kB reporter expression; stronger effect = higher value. fold change at 12.5 µM. hit rate 1.6% among 190,000. AID 1239, 2008; in the data active = fold change above about 3.3
APP 5'UTR act – activators of APP 5'UTR luciferase reporter, primary screen, SH-SY5Y cells. hit rate 1% among 190,000. AID 1276, 2008. SH-SY5Y APP 5'UTR luciferase reporter, luminescence; zero percent = DMSO vehicle wells. activation, % at 2 µM;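 active = activation above a set limit, based on mean plus 3 SD of controls, cut at about 140% in these data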
STAT1 act – STAT1 signaling activators, primary screen, cell-based, HTS, luciferase reporter; NIH 3T3 STAT1-luciferase reporter, IFN-gamma, luminescence; 100% = IFN-gamma alone, no compound; activation (% of control), % at 5.5 µM; hit rate 2.6% among 200,000; AID 932, 2007;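 active = activation above the screen-wide mean activation plus 3 SD, cut at about 130% in these data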;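 also: raw ratio to IFN-gamma control signal so 100% means no change and 0% no light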
PERK inhibitor – block of dimerizer-induced PERK translation repression, primary screen, PERK inhibitor project, CHO PERK-DD cells, SEAP luminescence, HTS. Eukaryotic translation initiation factor 2-alpha kinase 3 (Homo sapiens), Q9NZJ5. AID 1416, 2008. hit rate 0.17% among 220,000. CHO PERK-DD fusion, SEAP luminescence translation reporter. inhibition, % at 5.6 µM;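 active = inhibition above the mean inhibition of all tested compounds plus 3 SD, set separately per screening campaign, cut at about 2.9% in these data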;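 also: PERK kinase domain activated by AP20187 dimerizer at 100 nM; 0% = DMSO with dimerizer and 100% = rapamycin at 8.4 µM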
AHR activator – AHR activators, primary screen, cell-based, luminescence, luciferase reporter, human. activation, % at 5 µM. Aryl hydrocarbon receptor (Homo sapiens), P35869. hit rate 2.5% among 320,000. AHR-responsive luciferase reporter cells. AID 2796, 2010; in the data active = activation above about 47%;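 also: 0% = vehicle wells and 100% = reference agonist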
MDM2 E3 inh – MDM2-luciferase reporter signal enhancers, primary screen, MDM2 E3 ligase inhibitor project, cell-based, luminescence, 1536-well | cell-based MDM2 ubiquitination luciferase reporter, 2 h; 0 = plate control, 100 = twice control, blank-subtracted | hit rate 0.11% among 210,000 | AID 1230, 2008 | signal enhancement, % at 5 µM | E3 ubiquitin-protein ligase Mdm2 (Homo sapiens), Q00987;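 active = signal enhancement of 30% or more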;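 also: luminescence tracks abundance of the self-degrading MDM2-luciferase fusion protein; higher signal means inhibition of MDM2 E3 ligase activity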
Target sequence (Q00987 whole entry, looked up, the tested form may be a part): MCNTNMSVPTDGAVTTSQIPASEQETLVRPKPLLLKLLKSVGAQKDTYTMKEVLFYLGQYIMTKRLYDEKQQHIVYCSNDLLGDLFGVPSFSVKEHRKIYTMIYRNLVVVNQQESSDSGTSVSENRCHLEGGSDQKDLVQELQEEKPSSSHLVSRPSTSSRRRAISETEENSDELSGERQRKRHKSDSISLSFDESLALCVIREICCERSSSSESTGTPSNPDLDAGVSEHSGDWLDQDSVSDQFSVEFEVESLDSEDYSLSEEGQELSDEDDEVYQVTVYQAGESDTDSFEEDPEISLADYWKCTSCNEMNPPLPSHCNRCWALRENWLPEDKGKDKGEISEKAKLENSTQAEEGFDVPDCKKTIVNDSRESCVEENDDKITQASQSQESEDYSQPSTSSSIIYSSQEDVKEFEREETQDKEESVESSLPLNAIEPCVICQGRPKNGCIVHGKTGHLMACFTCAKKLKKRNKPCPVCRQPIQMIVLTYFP
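test system = mammalian cells stably expressing self-ubiquitinating, self-degrading MDM2 E3–luciferase fusion | quantity = 2000 cells/well | incubation = cell settling 4 h, compound treatment 2 h, both 37 °C | signal = luminescence with SteadyLite reagent, 15 min at room temperature | evaluation = % enhancement relative to plate controls after blank subtraction | benchmarks = plate controls and plate blanks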
An asterisk follows results filed as active; x = not tested or not shown.

SMILES	NF-kB expr up	APP 5'UTR act	STAT1 act	PERK inhibitor	AHR activator	MDM2 E3 inh
CCC1CCCCN1CCCNC(=O)C1CCCN(c2ncnc3c2nc2n3CCCCC2)C1 (stereo unspecified)	x	x	x	x	-0.2	x
COc1cc(OC)cc(C(=O)Nc2cc(NC(=O)c3ccco3)ccc2OC)c1	0.9	-0.3	105.1	-1.3	54.9*	-15.9
CC(Oc1cccc(Cl)c1)C(=O)Nc1ccc(N2CCOCC2)cc1N1CCOCC1 (stereo unspecified)	x	x	x	x	11.0	x
COc1ccc(Cl)cc1NC(=S)Nc1ccccc1C	1.1	20.3	100.8	0.9	0.7	-16.9
CCCCC(=O)Nc1ccc(NC(=O)c2ccc3c(c2)OCO3)cc1OC	1.37	17.5	98.3	-0.9	13.2	-5.2
Cc1ccc(/C=N/NC(=O)CC(=O)NCc2cccnc2)cc1	1.06	8.0	92.4	0.3	1.7	2.5
Cc1ccc2nc(SCC(=O)c3c(C)[nH]c4ccccc34)[nH]c2c1	0.89	2.7	103.1	-0.7	53.4*	9.1
CCCCCCOC(=O)Sc1nc2ccccc2o1	4.06*	11.0	107.5	1.4	-6.2	-20.9
CCN(CC(=O)NCc1cccs1)S(=O)(=O)c1ccc(F)c(F)c1F	x	x	x	x	1.5	x
CCOC(=O)NC(=O)C(=CNc1ccccc1C)C(=O)NC(=O)OCC	1.06	8.5	105.1	1.0	-2.4	22.3
COc1ccc2cc(-c3cc(C(=O)OCC(=O)Nc4c(C)n(C)n(-c5ccccc5)c4=O)c4ccccc4n3)ccc2c1	3.35*	80.7	112.0	0.3	x	-52.2
Cc1ccc(OCCCn2ccnc2)c([N+](=O)[O-])c1	1.26	0.2	99.2	0.7	37.0	-2.2
CCSc1nnc(CNc2ccc(C)cc2)n1C	1.39	-4.7	106.9	-1.0	75.4*	-3.4
COc1ccc(Nc2oc(-c3ccccc3)nc2C#N)cc1	1.75	39.4	131.6*	0.8	-3.6	-3.8
c1ccc(Cn2nnnc2C(c2cccnc2)N2CCN(c3ccccc3)CC2)cc1 (stereo unspecified)	0.81	-12.6	100.7	-0.5	79.0*	-15.5
COc1ccccc1-c1nnc(SCC(=O)NC2CCCCC2)o1	0.97	16.6	100.4	-0.6	21.9	-15.8
CCNC(=S)NN=C1c2ccccc2-c2ccccc21	0.93	5.9	105.6	0.0	45.1	5.9
Cc1ccc(N=C(N)N=C(N)N)cc1	x	x	x	1.3	3.0	-11.0
O=C(Nc1ccon1)c1cc2c(s1)CCCCCC2	2.98	124.3	141.2*	-1.1	34.6	-2.2
NC(=O)C1CC(=O)N(c2ccc(OCc3c(Cl)cccc3Cl)cc2)C1 (stereo unspecified)	0.81	19.9	94.3	0.6	-8.2	-0.4
O=C(COc1ccc(Br)cc1Cl)NC(=O)NC1CCCC1	x	x	x	x	-2.1	x
CC(=O)NC(=S)Nc1ccc(-c2nc3ccc(C)cc3s2)cc1	3.71*	110.0	124.6	0.3	-0.5	-23.9
COc1cccc(-c2cccc(NC(=O)C3CCN(Cc4ccon4)CC3)c2)c1	x	x	x	x	7.4	x
Cc1ccc(-c2nc(C#N)c(NCCc3ccccn3)o2)cc1	1.63	32.3	123.4	1.2	72.9*	-0.1
C=CCN=c1scc(-c2ccc(F)cc2)n1/N=C/c1ccccn1	3.33*	46.5	119.6	-0.3	47.9*	-5.6
SMILES	NF-kB expr up	APP 5'UTR act	STAT1 act	PERK inhibitor	AHR activator	MDM2 E3 inh
O=C(Nc1ccc(F)cc1)N1CCc2ccccc2C1	2.66	76.3	126.6	2.0	69.2*	-3.4
Cc1ccc(NC(=O)CNC(=O)c2cccc(Cl)c2)nc1	x	x	x	x	4.3	x
O=C(COc1ccc(Br)cc1Cl)NC1CCCCC1	3.45*	77.0	138.1*	0.2	9.3	-3.4
O=C(NCc1cccc(C(F)(F)F)c1)C1CCCN(c2cnccn2)C1 (stereo unspecified)	x	x	x	x	52.0*	x
Cn1cc(C(=O)N/N=C/C=C/c2ccccc2)ccc1=O	1.35	-25.9	104.8	0.9	9.0	-0.3
O=C(Nc1cccnc1)c1ccc(NS(=O)(=O)c2cc([N+](=O)[O-])ccc2Cl)cc1	x	x	x	1.9	3.6	-7.4
Clc1cc(Br)ccc1OCCOCCN1CCOCC1	3.6*	10.6	108.4	0.6	8.2	-0.9
COc1cccc(C(=O)/C=C2\Sc3ccccc3N2C)c1	1.04	214.3*	150.1*	-1.0	57.7*	-26.8
